TbHK1 inh: blocks Trypanosoma brucei hexokinase 1 activity; recombinant TbHK1, G6PDH-coupled NADH A340; inhibition, % at 10 µM; hit rate 0.11% among 220,000; AID 1430;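 active means inhibition of 50% or more in the single-dose primary screen; inactive means inhibition below 50%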
Hep lipid drop: modulators of hepatic lipid droplet formation. hit rate 0.4% among 240,000. inhibition, % at 6.5 µM. AID 1656. AML12 mouse hepatocytes, oleate lipid droplets, BODIPY imaging;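 active means lipid droplet intensity inhibited by at least 50%, with more than 500 cells counted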
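material = mouse AML12 hepatocyte cell line, fixed after treatment | also added = 100 µM oleic acid challenge | doses = compound at 6.5 µM only | schedule = overnight exposure | technique = Image-based BODIPY and DAPI two-channel analysis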
RBBP9 inh: blocks human serine hydrolase RBBP9; recombinant RBBP9, FP-Rh probe fluorescence polarization; hit rate 0.2% among 220,000; O75884; inhibition, % at 7.94 µM; AID 1515;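 active means inhibition above the campaign mean of all tested compounds plus 3 SD, cut at about 14% in these data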;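 further: plate controls were DMSO wells with RBBP9 for no effect and wells lacking RBBP9 protein for full effect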
Target sequence (O75884 whole entry, looked up): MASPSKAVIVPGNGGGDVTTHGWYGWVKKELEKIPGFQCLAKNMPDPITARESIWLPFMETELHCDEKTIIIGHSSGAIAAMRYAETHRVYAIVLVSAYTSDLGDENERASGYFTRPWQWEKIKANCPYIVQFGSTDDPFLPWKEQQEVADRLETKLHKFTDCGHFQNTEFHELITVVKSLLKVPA
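Measured by: FP readout at 525/598 nm; material: recombinant human RBBP9; also added: Serine-hydrolase probe FP-Rh, 375 nM pre-mixing; medium: Tris buffer pH 8.0, NaCl, Pluronic; replication: one well per compound; doses: one concentration, 7.94 µM nominal, 0.794% DMSO; timing: preincubation 30 min plus labeling 45 min at 25 °C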
PfM18AAP inh-1: blocks P. falciparum M18 aspartyl aminopeptidase | inhibition, % at 7.35 µM | AID 1822 | recombinant PfM18AAP, H-Glu-NHMec fluorogenic cleavage | hit rate 1.2% among 290,000;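 active means inhibition above the campaign mean inhibition over all tested compounds plus 3 SD, cut at about 28% in these data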;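 further: 0% = plate median of test compound wells and 100% = 2 mM ZnCl2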
TNF death inh: TNF-alpha cell death inhibition in Jurkat FADD-/- cells; activation (protection from cell death), % at 10 µM; Jurkat FADD-/- TNF necroptosis rescue, ATP luminescence, 24 h; 0 = TNF only, 100 = no-TNF cells; hit rate 0.068% among 220,000; AID 463075;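 active means activation, meaning protection from cell death, of at least 50% relative to plate controls; inactive means activation below 50%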;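 further: necroptosis triggered by 40 ng/mL TNF-alpha added together with compound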
zVAD death inh: L929 zVAD cell death inhibition; hit rate 0.38% among 220,000; AID 1377; viability rescue, % at 10 µM; L929 zVAD necroptosis rescue, ATP luminescence, 24 h; with zVAD 60 µM;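 active means activation, scaled between plate controls, above about 75%, limit read from the data; inactive means activation under that limit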;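 further: 0% = zVAD with DMSO and 100% = DMSO alone without zVAD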
PfM18AAP inh-2: confirmation of Plasmodium falciparum M18 aspartyl aminopeptidase inhibitors; shares compounds with PfM18AAP inh-1; recombinant PfM18AAP, H-Glu-NHMec fluorogenic cleavage; inhibition, % at 7.35 µM; hit rate 28% among 2,400; AID 2170;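 active means mean inhibition over replicate wells above the hit cutoff set for the earlier primary screen, cut at about 29% in these data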;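 further: 0% = median of test compound wells and 100% = 2 mM ZnCl2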
CTSL1 confirm: Cathepsin L (human) inhibition, confirmation; inhibition, % at 5.96 µM; AID 2178; purified cathepsin L1, Z-Leu-Arg-MCA fluorescence; shares compounds with PfM18AAP inh-1; 2,400 tested, under 10 active;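 active means average inhibition across replicates above the hit cutoff set in the earlier primary screen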;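 further: 0% = median of test compound wells and 100% = Z-Phe-Ala-diazomethylketone 1 µM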
Target sequence (P07711 whole entry, looked up): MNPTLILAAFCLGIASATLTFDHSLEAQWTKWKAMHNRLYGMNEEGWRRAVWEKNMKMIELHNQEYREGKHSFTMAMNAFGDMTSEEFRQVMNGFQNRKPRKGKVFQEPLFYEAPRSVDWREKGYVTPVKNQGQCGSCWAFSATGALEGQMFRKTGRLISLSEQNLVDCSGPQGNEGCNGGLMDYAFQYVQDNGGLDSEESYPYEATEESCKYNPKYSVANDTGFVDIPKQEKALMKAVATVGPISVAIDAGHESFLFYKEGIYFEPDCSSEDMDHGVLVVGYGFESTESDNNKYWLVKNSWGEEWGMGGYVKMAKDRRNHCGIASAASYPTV
Active calls of the source: *; nt = no result given. A selection: hits, their analogues and other compounds. The true share with any hit is near 2%.

SMILES	TbHK1 inh	Hep lipid drop	RBBP9 inh	PfM18AAP inh-1	TNF death inh	zVAD death inh	PfM18AAP inh-2	CTSL1 confirm
COc1ccc(C)cc1NC(=O)c1ccoc1C	4	nt	-6	0	1	0	nt	nt
O=S(=O)(Nc1cc(Sc2ncn[nH]2)c(O)c2ccccc12)c1ccccc1	6	-39	8	38*	-24	2	-202	-3
CC1Sc2ccc(C(=O)O)cc2NC1=O (stereo unspecified)	-4	-3	-4	44*	1	0	-60	-9
COc1ccc(N/C=C2\C(=O)CCc3c2oc2cc(Cl)c(O)c(Cl)c32)cc1	-79	17	-2	23	3	1	10	-2
CCCCOP(=O)(c1ccc(N(C)C)cc1)C(O)c1ccc(N(C)C)cc1 (stereo unspecified)	nt	-10	nt	34*	nt	nt	-59	5
NC(=O)c1nsc(C(=O)N(CC(=O)NC2CCCCC2)c2ccc(Cl)cc2)c1N	nt	-3	nt	4	nt	nt	nt	nt
Cc1ccc(Nc2c([N+](=O)[O-])c(=O)n(C)c3ccccc23)cc1C	-10	3	-4	-5	-4	1	nt	nt
CCOC(=O)Cc1nnc(NC(=O)c2ncn[nH]2)s1	1	1	-4	46*	0	-1	0	-4
CCOc1ccc(CN2CCC(Cc3ccccc3)CC2)cc1	nt	-10	nt	0	nt	nt	nt	nt
COc1cc(OC)cc(-c2cc3nc(C)cc(N4CCN(C(=O)c5ccco5)CC4)n3n2)c1	-17	2	-4	1	-13	0	nt	nt
CCCC[n+]1c2ccccc2cc2ccccc21	nt	-16	nt	38*	nt	nt	16	-2
Cn1c(CO)nc2cc(N)ccc21	5	nt	-5	39*	0	1	-45	1
COc1ccc(-n2cc(-c3ccccc3)[nH]c2=S)cc1	-5	11	-8	44*	2	0	33*	2
O=c1cc(-c2ccc(O)cc2)oc2c(O)c(O)c(O)c(O)c12	-39	-10	-7	52*	0	0	18	2
CCN1C(=O)[C@@H]2Cc3c([nH]c4ccccc34)C(c3ccc(OC)cc3)N2C1=S (stereo partly specified)	nt	6	nt	4	nt	nt	nt	nt
COc1ccc(CCN(C)C(=O)Cn2c(=O)oc3ccccc32)cc1OC	nt	-40	nt	-6	nt	nt	nt	nt
CN(C)S(=O)(=O)Oc1ccc(C(=O)Nc2cccc(Cl)c2)cc1	4	-8	-4	2	4	64	nt	nt
Cc1nc2ccccn2c1-c1ccnc(=S)[nH]1	-35	-8	1	37*	-2	46	13	2
CC[n+]1c(/C=C(/C)SC)sc2ccccc21	-20	-15	1	49*	-11	1	-52	-4
OCCN1CCN(c2nc(-c3ccccc3O)nc3ccccc23)CC1	nt	14	nt	-10	nt	nt	nt	nt
COc1cc(C2C(C(=O)c3cccs3)=C(O)C(=O)N2c2cc(C)on2)ccc1O (stereo unspecified)	-18	nt	-2	55*	1	0	-47	-3
COc1ccccc1NC(=O)Nn1cnnc1	1	nt	1	65*	2	1	51*	0
OCCN(Cc1ccccc1)Cc1cccc(F)c1	-7	-9	-2	0	0	0	nt	nt
CC(O)[C@H]1CNC(=O)C(=O)N1CCc1cccc(F)c1 (stereo partly specified)	-8	-18	nt	nt	1	0	nt	nt
Oc1ccc(O)c(/C(=N/Nc2ccccc2)c2ccccc2)c1	nt	34	nt	45*	nt	nt	-80	-1
SMILES	TbHK1 inh	Hep lipid drop	RBBP9 inh	PfM18AAP inh-1	TNF death inh	zVAD death inh	PfM18AAP inh-2	CTSL1 confirm
COc1ccc(Cl)cc1C(=O)NCCCN1CCOCC1	nt	4	nt	-19	nt	nt	nt	nt
Cc1ccc(C2NC(=O)c3c(sc(C)c3C)N2)c(O)c1 (stereo unspecified)	-15	nt	7	35*	-1	0	-24	-1
COc1ccc(/C=N/NC(=O)C(=O)N2CCCCCC2)cc1	nt	6	nt	-1	nt	nt	nt	nt
Cc1nn(-c2ccccc2)nc1C(=O)Nc1nnc(C(F)(F)F)s1	-11	2	1	-3	1	2	nt	nt
CCCCCC(=O)NNC(=S)NC(=O)c1cccc([N+](=O)[O-])c1	3	0	1	35*	-3	0	-6	1
Cc1ccc(C(=O)C(NC(=O)c2ccco2)Nc2sc3c(c2C(N)=O)CCCC3)cc1 (stereo unspecified)	-4	4	3	40*	-2	1	-27	-8
COc1ccc(C(C(=O)NC(C)(C)C)N(CCO)C(=O)CCC(=O)Nc2cc(C)on2)cc1 (stereo unspecified)	nt	14	nt	-1	nt	nt	nt	nt
Cc1ccc(NC(=S)NNc2ccc([N+](=O)[O-])cc2S(=O)(=O)Nc2ccccc2C(=O)O)cc1C	7	-5	0	59*	0	0	-7	-5
O=C(O)C(c1ccccc1)N1C(=O)/C(=C\c2ccc(O)c(O)c2)SC1=S (stereo unspecified)	nt	3	nt	49*	nt	nt	28*	-2
O=C(NCCCN1CCOCC1)C(=O)NCc1ccc(Cl)cc1	1	13	0	7	2	0	nt	nt
CC1(C)C(C=C(Cl)Cl)C1C(=O)N/N=C/c1ccccc1F (stereo unspecified)	nt	-26	nt	0	nt	nt	nt	nt
CCN(CC)c1ccc2c(c1)OC(N)=C(C#N)C2c1cccnc1 (stereo unspecified)	2	nt	-9	45*	-10	0	9	1
CCN(CC)c1ccc([C@H]2[C@@H]3CCCC[C@]3(O)CCN2CC(=O)NCc2ccco2)cc1	-16	5	2	23	3	0	nt	nt
CCCc1ccc(-c2cc(NC(=O)CSc3nnc(N)s3)n(-c3ccccc3)n2)cc1	4	-2	-11	0	-1	2	nt	nt
O=C(COc1ccc(Br)cc1Cl)Nn1cnnc1	-5	3	4	43*	1	2	42*	-2
COC(=O)/C(=C(O)\C=C\c1ccccc1[N+](=O)[O-])c1nc2ccccc2[nH]1	nt	31	nt	10	nt	nt	nt	nt
Cc1ccc(NS(=O)(=O)c2c(C)[nH]c(C)c2C(=O)N2CCCCC2)c(Br)c1	nt	-13	nt	-2	nt	nt	nt	nt
CCN1CCN(C(=S)c2ccc([N+](=O)[O-])cc2)CC1	-13	21	-9	14	2	1	nt	nt
CC1(C)Cc2c(c(N3CCOCC3)nc3sc(C(=O)Nc4cccc(Cl)c4)c(N)c23)CO1	nt	-6	nt	41*	nt	nt	14	9
O=C(Nc1nc(=O)c2ccccc2s1)c1ccc(F)cc1	-10	3	7	42*	0	0	-32	-1
O=C1NC(=O)/C(=C\c2ccc(O)cc2O)S1	-14	1	0	90*	2	16	86*	2
O=C(Nc1ccccc1)C1=C[C@H](C2CCCCC2)C[C@H](OCc2ccc(CO)cc2)O1	-8	-32	-3	-5	4	-1	nt	nt
COCCCn1c(=O)c2ccccc2n2c(=S)[nH]nc12	nt	5	nt	35*	nt	nt	25	2
CC(C)NC[C@@H](O)c1ccc(O)c(O)c1	-5	6	4	61*	-2	1	56*	-2
O=C(CNC(=O)c1ccccc1)NCC(=O)OCC(=O)c1ccc([N+](=O)[O-])cc1	26	7	2	40*	-3	0	-5	3
C=CCC1(C)C(=O)N(c2ccccc2)c2ccccc21 (stereo unspecified)	-1	nt	-3	-1	0	0	nt	nt

Screening results as filed in PubChem.
